# According to ChEMBL document CHEMBL1275252, “First survey of metallo-beta-lactamases in clinical isolates of Pseudomonas aeruginosa in a German university hospital” (2010):
# Tested on: Pseudomonas aeruginosa
# Experiment: Antimicrobial activity against Pseudomonas aeruginosa isolate PA399 expressing VIM-2 beta-lactamase
# Assay type: functional
row,Compound,MIC [µg/mL]
1,NCC[C@H](O)C(=O)N[C@@H]1C[C@H](N)[C@@H](O[C@H]2O[C@H](CN)[C@@H](O)[C@H](O)[C@H]2O)[C@H](O)[C@H]1O[C@H]1O[C@H](CO)[C@@H](O)[C@H](N)[C@H]1O [AMIKACIN],8
2,O=C(O)c1cn(C2CC2)c2cc(N3CCNCC3)c(F)cc2c1=O [CIPROFLOXACIN],≥ 4
3,COLISTIN,1
4,CO/N=C(\C(=O)N[C@@H]1C(=O)N2C(C(=O)[O-])=C(C[N+]3(C)CCCC3)CS[C@H]12)c1csc(N)n1 [CEFEPIME],≥ 64

# Tested on: Pseudomonas aeruginosa
# Experiment: Antimicrobial activity against Pseudomonas aeruginosa isolate PA462 expressing VIM-2 beta-lactamase
# Assay type: functional
row,Compound,MIC [µg/mL]
1,NCC[C@H](O)C(=O)N[C@@H]1C[C@H](N)[C@@H](O[C@H]2O[C@H](CN)[C@@H](O)[C@H](O)[C@H]2O)[C@H](O)[C@H]1O[C@H]1O[C@H](CO)[C@@H](O)[C@H](N)[C@H]1O [AMIKACIN],4
2,O=C(O)c1cn(C2CC2)c2cc(N3CCNCC3)c(F)cc2c1=O [CIPROFLOXACIN],≥ 4
3,COLISTIN,1
4,CO/N=C(\C(=O)N[C@@H]1C(=O)N2C(C(=O)[O-])=C(C[N+]3(C)CCCC3)CS[C@H]12)c1csc(N)n1 [CEFEPIME],≥ 64

# Tested on: Pseudomonas aeruginosa
# Experiment: Antimicrobial activity against Pseudomonas aeruginosa isolate PA465 expressing VIM-2 beta-lactamase
# Assay type: functional
row,Compound,MIC [µg/mL]
1,NCC[C@H](O)C(=O)N[C@@H]1C[C@H](N)[C@@H](O[C@H]2O[C@H](CN)[C@@H](O)[C@H](O)[C@H]2O)[C@H](O)[C@H]1O[C@H]1O[C@H](CO)[C@@H](O)[C@H](N)[C@H]1O [AMIKACIN],8
2,O=C(O)c1cn(C2CC2)c2cc(N3CCNCC3)c(F)cc2c1=O [CIPROFLOXACIN],≥ 4
3,COLISTIN,2
4,CO/N=C(\C(=O)N[C@@H]1C(=O)N2C(C(=O)[O-])=C(C[N+]3(C)CCCC3)CS[C@H]12)c1csc(N)n1 [CEFEPIME],≥ 64

# Tested on: Pseudomonas aeruginosa
# Experiment: Antimicrobial activity against Pseudomonas aeruginosa isolate PA469 expressing VIM-2 beta-lactamase
# Assay type: functional
row,Compound,MIC [µg/mL]
1,NCC[C@H](O)C(=O)N[C@@H]1C[C@H](N)[C@@H](O[C@H]2O[C@H](CN)[C@@H](O)[C@H](O)[C@H]2O)[C@H](O)[C@H]1O[C@H]1O[C@H](CO)[C@@H](O)[C@H](N)[C@H]1O [AMIKACIN],8
2,O=C(O)c1cn(C2CC2)c2cc(N3CCNCC3)c(F)cc2c1=O [CIPROFLOXACIN],≥ 4
3,COLISTIN,1
4,CO/N=C(\C(=O)N[C@@H]1C(=O)N2C(C(=O)[O-])=C(C[N+]3(C)CCCC3)CS[C@H]12)c1csc(N)n1 [CEFEPIME],≥ 64

# Tested on: Pseudomonas aeruginosa
# Experiment: Antimicrobial activity against Pseudomonas aeruginosa isolate PA475 expressing VIM-2 beta-lactamase
# Assay type: functional
row,Compound,MIC [µg/mL]
1,NCC[C@H](O)C(=O)N[C@@H]1C[C@H](N)[C@@H](O[C@H]2O[C@H](CN)[C@@H](O)[C@H](O)[C@H]2O)[C@H](O)[C@H]1O[C@H]1O[C@H](CO)[C@@H](O)[C@H](N)[C@H]1O [AMIKACIN],4
2,O=C(O)c1cn(C2CC2)c2cc(N3CCNCC3)c(F)cc2c1=O [CIPROFLOXACIN],≥ 4
3,COLISTIN,1
4,CO/N=C(\C(=O)N[C@@H]1C(=O)N2C(C(=O)[O-])=C(C[N+]3(C)CCCC3)CS[C@H]12)c1csc(N)n1 [CEFEPIME],≥ 64

# Tested on: Pseudomonas aeruginosa
# Experiment: Antimicrobial activity against Pseudomonas aeruginosa isolate PA477 expressing VIM-2 beta-lactamase
# Assay type: functional
row,Compound,MIC [µg/mL]
1,NCC[C@H](O)C(=O)N[C@@H]1C[C@H](N)[C@@H](O[C@H]2O[C@H](CN)[C@@H](O)[C@H](O)[C@H]2O)[C@H](O)[C@H]1O[C@H]1O[C@H](CO)[C@@H](O)[C@H](N)[C@H]1O [AMIKACIN],8
2,O=C(O)c1cn(C2CC2)c2cc(N3CCNCC3)c(F)cc2c1=O [CIPROFLOXACIN],≥ 4
3,COLISTIN,1
4,CO/N=C(\C(=O)N[C@@H]1C(=O)N2C(C(=O)[O-])=C(C[N+]3(C)CCCC3)CS[C@H]12)c1csc(N)n1 [CEFEPIME],≥ 64

# Tested on: Pseudomonas aeruginosa
# Experiment: Antimicrobial activity against Pseudomonas aeruginosa isolate PA481 expressing VIM-2 beta-lactamase
# Assay type: functional
row,Compound,MIC [µg/mL]
1,NCC[C@H](O)C(=O)N[C@@H]1C[C@H](N)[C@@H](O[C@H]2O[C@H](CN)[C@@H](O)[C@H](O)[C@H]2O)[C@H](O)[C@H]1O[C@H]1O[C@H](CO)[C@@H](O)[C@H](N)[C@H]1O [AMIKACIN],8
2,O=C(O)c1cn(C2CC2)c2cc(N3CCNCC3)c(F)cc2c1=O [CIPROFLOXACIN],≥ 4
3,COLISTIN,1
4,CO/N=C(\C(=O)N[C@@H]1C(=O)N2C(C(=O)[O-])=C(C[N+]3(C)CCCC3)CS[C@H]12)c1csc(N)n1 [CEFEPIME],≥ 64

# Tested on: Pseudomonas aeruginosa
# Experiment: Antimicrobial activity against Pseudomonas aeruginosa isolate PA500 expressing VIM-1 beta-lactamase
# Assay type: functional
row,Compound,MIC [µg/mL]
1,NCC[C@H](O)C(=O)N[C@@H]1C[C@H](N)[C@@H](O[C@H]2O[C@H](CN)[C@@H](O)[C@H](O)[C@H]2O)[C@H](O)[C@H]1O[C@H]1O[C@H](CO)[C@@H](O)[C@H](N)[C@H]1O [AMIKACIN],≤ 2
2,O=C(O)c1cn(C2CC2)c2cc(N3CCNCC3)c(F)cc2c1=O [CIPROFLOXACIN],≥ 4
3,COLISTIN,1
4,CO/N=C(\C(=O)N[C@@H]1C(=O)N2C(C(=O)[O-])=C(C[N+]3(C)CCCC3)CS[C@H]12)c1csc(N)n1 [CEFEPIME],≥ 64

# Tested on: Pseudomonas aeruginosa
# Experiment: Antimicrobial activity against Pseudomonas aeruginosa isolate PA510 expressing VIM-2 beta-lactamase
# Assay type: functional
row,Compound,MIC [µg/mL]
1,NCC[C@H](O)C(=O)N[C@@H]1C[C@H](N)[C@@H](O[C@H]2O[C@H](CN)[C@@H](O)[C@H](O)[C@H]2O)[C@H](O)[C@H]1O[C@H]1O[C@H](CO)[C@@H](O)[C@H](N)[C@H]1O [AMIKACIN],4
2,O=C(O)c1cn(C2CC2)c2cc(N3CCNCC3)c(F)cc2c1=O [CIPROFLOXACIN],≥ 4
3,COLISTIN,1
4,CO/N=C(\C(=O)N[C@@H]1C(=O)N2C(C(=O)[O-])=C(C[N+]3(C)CCCC3)CS[C@H]12)c1csc(N)n1 [CEFEPIME],≥ 64

# Tested on: Pseudomonas aeruginosa
# Experiment: Antimicrobial activity against metallo-beta-lactamase-negative Pseudomonas aeruginosa isolate PA459
# Assay type: functional
# How it was run: (§1)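 MBL-negative clinical P. aeruginosa isolates with reduced imipenem susceptibility, collected at the study hospital, some from cystic fibrosis patients. Species identity was confirmed by automated Gram-negative identification card. MIC was read in μg/ml.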
row,Compound,MIC [µg/mL]
1,NCC[C@H](O)C(=O)N[C@@H]1C[C@H](N)[C@@H](O[C@H]2O[C@H](CN)[C@@H](O)[C@H](O)[C@H]2O)[C@H](O)[C@H]1O[C@H]1O[C@H](CO)[C@@H](O)[C@H](N)[C@H]1O [AMIKACIN],2
2,COLISTIN,1
3,CO/N=C(\C(=O)N[C@@H]1C(=O)N2C(C(=O)[O-])=C(C[N+]3(C)CCCC3)CS[C@H]12)c1csc(N)n1 [CEFEPIME],8

# Tested on: Pseudomonas aeruginosa
# Experiment: Antimicrobial activity against metallo-beta-lactamase-negative Pseudomonas aeruginosa isolate PA460
# Assay type: functional
row,Compound,MIC [µg/mL]
1,NCC[C@H](O)C(=O)N[C@@H]1C[C@H](N)[C@@H](O[C@H]2O[C@H](CN)[C@@H](O)[C@H](O)[C@H]2O)[C@H](O)[C@H]1O[C@H]1O[C@H](CO)[C@@H](O)[C@H](N)[C@H]1O [AMIKACIN],4
2,O=C(O)c1cn(C2CC2)c2cc(N3CCNCC3)c(F)cc2c1=O [CIPROFLOXACIN],≥ 4
3,COLISTIN,1

# Tested on: Pseudomonas aeruginosa
# Experiment: Antimicrobial activity against metallo-beta-lactamase-negative Pseudomonas aeruginosa isolate PA479
# Assay type: functional
row,Compound,MIC [µg/mL]
1,NCC[C@H](O)C(=O)N[C@@H]1C[C@H](N)[C@@H](O[C@H]2O[C@H](CN)[C@@H](O)[C@H](O)[C@H]2O)[C@H](O)[C@H]1O[C@H]1O[C@H](CO)[C@@H](O)[C@H](N)[C@H]1O [AMIKACIN],8
2,O=C(O)c1cn(C2CC2)c2cc(N3CCNCC3)c(F)cc2c1=O [CIPROFLOXACIN],≥ 4
3,COLISTIN,1
4,CO/N=C(\C(=O)N[C@@H]1C(=O)N2C(C(=O)[O-])=C(C[N+]3(C)CCCC3)CS[C@H]12)c1csc(N)n1 [CEFEPIME],≥ 64

# Tested on: Pseudomonas aeruginosa
# Experiment: Antimicrobial activity against metallo-beta-lactamase-negative Pseudomonas aeruginosa isolate PA483
# Assay type: functional
row,Compound,MIC [µg/mL]
1,NCC[C@H](O)C(=O)N[C@@H]1C[C@H](N)[C@@H](O[C@H]2O[C@H](CN)[C@@H](O)[C@H](O)[C@H]2O)[C@H](O)[C@H]1O[C@H]1O[C@H](CO)[C@@H](O)[C@H](N)[C@H]1O [AMIKACIN],2
2,COLISTIN,1
3,CO/N=C(\C(=O)N[C@@H]1C(=O)N2C(C(=O)[O-])=C(C[N+]3(C)CCCC3)CS[C@H]12)c1csc(N)n1 [CEFEPIME],32

# Tested on: Pseudomonas aeruginosa
# Experiment: Antimicrobial activity against metallo-beta-lactamase-negative Pseudomonas aeruginosa isolate PA494
# Assay type: functional
row,Compound,MIC [µg/mL]
1,NCC[C@H](O)C(=O)N[C@@H]1C[C@H](N)[C@@H](O[C@H]2O[C@H](CN)[C@@H](O)[C@H](O)[C@H]2O)[C@H](O)[C@H]1O[C@H]1O[C@H](CO)[C@@H](O)[C@H](N)[C@H]1O [AMIKACIN],8
2,O=C(O)c1cn(C2CC2)c2cc(N3CCNCC3)c(F)cc2c1=O [CIPROFLOXACIN],≥ 4
3,COLISTIN,1
4,CO/N=C(\C(=O)N[C@@H]1C(=O)N2C(C(=O)[O-])=C(C[N+]3(C)CCCC3)CS[C@H]12)c1csc(N)n1 [CEFEPIME],8

# Tested on: Pseudomonas aeruginosa
# Experiment: Antimicrobial activity against metallo-beta-lactamase-negative Pseudomonas aeruginosa isolate PA507
# Assay type: functional
# How it was run: as §1
row,Compound,MIC [µg/mL]
1,NCC[C@H](O)C(=O)N[C@@H]1C[C@H](N)[C@@H](O[C@H]2O[C@H](CN)[C@@H](O)[C@H](O)[C@H]2O)[C@H](O)[C@H]1O[C@H]1O[C@H](CO)[C@@H](O)[C@H](N)[C@H]1O [AMIKACIN],16
2,COLISTIN,1

# Tested on: Pseudomonas aeruginosa
# Experiment: Antimicrobial activity against metallo-beta-lactamase-negative Pseudomonas aeruginosa isolate PA509
# Assay type: functional
row,Compound,MIC [µg/mL]
1,NCC[C@H](O)C(=O)N[C@@H]1C[C@H](N)[C@@H](O[C@H]2O[C@H](CN)[C@@H](O)[C@H](O)[C@H]2O)[C@H](O)[C@H]1O[C@H]1O[C@H](CO)[C@@H](O)[C@H](N)[C@H]1O [AMIKACIN],64
2,O=C(O)c1cn(C2CC2)c2cc(N3CCNCC3)c(F)cc2c1=O [CIPROFLOXACIN],≥ 4
3,COLISTIN,2
4,CO/N=C(\C(=O)N[C@@H]1C(=O)N2C(C(=O)[O-])=C(C[N+]3(C)CCCC3)CS[C@H]12)c1csc(N)n1 [CEFEPIME],16
